Several values for one entry are separate records, joined by “and”; a condition that tells them apart may be missing. Identical values can stand only once. Counter-ions that a name gives are not always drawn. Like-named read-outs stand apart in the source and are kept apart here.
Key:
[1] = Partition coefficient in n-octanol and water, measured by NIR fluorescence; format: physicochemical; settings: octanol–water partitioning measured with NIRF
Outline: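 Compound (5 nmol) was shaken 10 min in 0.6 mL n-octanol plus 0.6 mL water (final 4.15 μM, within the linear fluorescence range), then centrifuged at 10,000 rpm for 5 min. Triplicate 100 μL aliquots of each layer were imaged on IVIS (Ex/Em 745/820 nm) as ROI average radiance. log P = log(octanol/water intensity), corrected by a per-probe solvent factor; mean and SD reported.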

MCF-7 xenografts [2] = experiment: In vivo NIRF imaging of tumor uptake in nude mice bearing MCF-7 xenografts; settings: for retention of fluorescence in tumors: two days after injection
Outline: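 Nude mice with estradiol-supported MCF-7 mammary fat-pad xenografts (about 150 mm3) received 17 nmol dye i.p. (n = 3). They were imaged under 2% isoflurane at serial time points up to 8 days on IVIS (Ex 740/Em 820 nm, auto exposure, F-stop 2). Tumor ROI radiance (p/s/cm2/sr) was background-subtracted using another body region and normalized to tumor volume.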

MCF-7 xenografts [3] = experiment: Ex vivo dye biodistribution analysis by NIRF of harvested tumors and organs; format: in vivo, mice; settings: day 2 of injection
Outline: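 Ovariectomized female athymic mice carried mammary fat-pad MCF-7 xenografts (5 million cells in Matrigel, estradiol:cholesterol 1:3 implants), grown to about 150 mm3. A separate cohort received 17 nmol dye i.p. After IVIS imaging, mice were killed by ketamine/xylazine overdose at each time point. Tumor, muscle, liver, lung, heart, kidneys and skin were rinsed, dried and IVIS-imaged; organ ROIs were normalized to tumor volume.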

LTED cells = experiment: Cell viability / growth inhibition by cell number count; format: cell-based, human
Outline: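 LTED cells (MCF-7-derived, phenol red-free medium, charcoal-dextran stripped FBS) seeded at 60,000/well in 6-well plates and grown 2 days at 37 °C. They were then exposed to test compound for 2–5 days with 0.1% final ethanol or DMSO vehicle. Cells were saline-rinsed, nuclei released with HEPES–MgCl2 and ZAP (ethylhexadecyldimethylammonium bromide/acetic acid) and Coulter-counted. Three independent repeats, normalized to 100% viability; dose–response curves gave IC50.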

[4] = Cell viability / growth inhibition in benign breast epithelial cells; format: cell-based; settings: human, MCF-10A cells (benign breast epithelial cells)

SMILES	log P [1]	time of peak uptake (NIRF) (MCF-7 xenografts [2]; 17 nmol/mouse)	fluorescence intensity disappeared (MCF-7 xenografts [2]; 8 days after injection) [%]	retention of fluorescence in tumors (MCF-7 xenografts [2]; 17 nmol/mouse)	fluorescence intensity in tumor tissue compared to muscle (MCF-7 xenografts [3]) [fold]	IC50 (LTED cells; Homo sapiens, read-out: IC50 (cell growth inhibition), LTED cells) [µM]	IC50 (LTED cells; read-out: IC50 (cell growth inhibition), LTED cells)	inhibition of cells (LTED cells; up to 75 μM)	viability at 2 days, 50 µM [4] [%]
CC1(C)C(=CC=C2CCCC(C=CC3=[N+](CCCCS(=O)(=O)[O-])c4ccccc4C3(C)C)=C2Cl)N(CCCCCC(=O)O)c2ccccc21 [Compound 5, 3H-Indolium, 2-[2-[3-[2-[1-(5-Carboxypentyl)-1,3-dihydro-3,3-dimethyl-2H-indol-2-ylidene]ethylidene]-2-chloro-1-cyclohexen-1-yl]ethenyl]-3,3-dimethyl-1-(4-sulfobutyl) Inner Salt]	0.49	about 30 h	80	retained in the tumors	8.6				
CC1(C)C(/C=C/C2=C(Cl)C(=C\C=C3/N(CCCS(=O)(=O)[O-])c4ccccc4C3(C)C)/CCC2)=[N+](CCCS(=O)(=O)[O-])c2ccccc21.[Na+] [Compound 6, 3H-indolium, 2-[2-[2-chloro-3-[[1,3-dihydro-3,3-dimethyl-1-(3-sulfopropyl)-2H-indol-2-ylidene]ethylidene]-1-cyclohexen-1-yl]ethenyl]-3,3-dimethyl-1-(3-sulfopropyl)-, inner salt, sodium salt]	−1.13			retained in the tumors	6.3				
CC1(C)C(/C=C/C2=C(Cl)C(=C/C=C3\N(CCCCCC(=O)O)c4ccccc4C3(C)C)/CCC2)=[N+](CCCCCC(=O)O)c2ccccc21 [Compound 7]	1.35			retained in the tumors	4.5				
CC(C)=CCC/C(C)=C/CC/C(C)=C/CSc1ccccc1C(=O)O [FTS, S-trans-trans-farnesylthiosalicylic acid]						~51.3	~51.8 µM and < 50 µM	70–75%	~100

From article PMC5815365 (Molecular pharmaceutics, 2016)
